Here are results for 22 compounds from ChEMBL document CHEMBL1122081, “2-(Aminomethyl)phenols, a new class of saluretic agents. 4. Effects of oxygen and/or nitrogen substitution” (J Med Chem, 1982).

The subject of the first data set is Canis familiaris. Briefly: Saluretic property was estimated by the excretion of Na+ in dog administered intravenously; microequiv of Na+/min at 5 mg/kg iv stat, 0-99. Details: dose 5 mg/kg, route intravenous. As to conditions: in vivo. The data set is classed as ADME, organism-based, Canis lupus familiaris. Put shortly:
(§1)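 Dogs of 15-20 kg were given a single stat intravenous dose of 5 mg/kg and Na+ excretion was measured in microequiv/min. The score is the average of two dogs, or three where designated.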
With `CC(C)(C)c1cc(I)c(O)c(CNC(N)=O)c1`, the Saluretic potency is reported as 0 u equiv min-1.
Still for that read-out and setting: under `CC(C)(C)c1cc(Cl)c(O)c(CNS(N)(=O)=O)c1` stands 0 u equiv min-1; under `Oc1c(Cl)cc(Cl)c(Cl)c1CN1CCCCC1`, 0 u equiv min-1; under `COc1c(Cl)cc(Cl)c(Cl)c1CN.Cl`, 0 u equiv min-1.
Turning to `CN1CCN(Cc2cc(C(C)(C)C)cc(Cl)c2O)CC1.Cl`, the Saluretic potency is given as 0 u equiv min-1.
Same read-out and setting: under `CC(C)(C)c1cc(Cl)c2c(c1)CNCCO2.Cl` stands 0 u equiv min-1.
On the same count and under the same terms, under `O=CNCc1c(O)c(Cl)cc(Cl)c1Cl` stands 0 u equiv min-1.

The next data set relates to Canis familiaris. Briefly: Saluretic property was estimated by the excretion of Na+ in dog administered intravenously; microequiv of Na+/min at 5 mg/kg iv stat, 100-249. Further details: dose 5 mg/kg, route intravenous. The data set is classed as ADME, organism-based, Canis lupus familiaris. As to conditions: in vivo. Put shortly: as §1
For the compound `CC(C)(C)c1cc(I)c(OCC(N)=O)c(CN)c1.Cl`, the Saluretic potency is on record as 100 u equiv min-1.
Consider `Oc1c(Cl)cc(Cl)c(Cl)c1CN1CCOCC1`, for which the Saluretic potency is on record as 100 u equiv min-1.
The same measure, in the same setting: as for `NCC(=O)NCc1c(O)c(Cl)cc(Cl)c1Cl`, the figure is 100 u equiv min-1; as for `CC(C)(C)c1cc(Cl)c(O)c(/C=N/N=C(/N)S)c1`, 100 u equiv min-1; as for `CC(C)(C)c1cc(I)c(O)c(Cn2cnnn2)c1`, 100 u equiv min-1.
For `CC(C)(C)c1cc(Cl)c(O)c(/C=N/N=C(N)N)c1`, the Saluretic potency is 100 u equiv min-1.

The species named for another data set is Rattus norvegicus. Briefly: Saluretic property (excretion of Na+ in rat). It is filed as ADME, organism-based. Particulars: in vivo. A digest of the protocol:
(§2)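 Rats dosed orally; urinary Na+ excretion (microequiv) scored per dose level. Each score is the geometric mean of three animals per cage, with three cages per dose.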
Regarding `CC(C)(C)c1cc(I)c(O)c(CNC2=NCCC2)c1.Cl`, the Saluretic potency is listed as < 0.3 u equiv.
On the same count and under the same terms, under `CC(C)(C)c1cc(I)c(O)c(CNC2CCCCC2)c1.Cl` stands < 0.3 u equiv.
Still for that read-out and setting: as for `CC(C)(C)c1cc(I)c(OS(C)(=O)=O)c(CN)c1.Cl`, the figure is < 0.3 u equiv.
On the same count and under the same terms, as for `CC(C)(C)c1cc(I)c(OCC(N)=O)c(CN)c1.Cl`, the figure is < 0.3 u equiv.
In the case of `CC(C)(C)c1cc(I)c(O)c(CNC2=NCCO2)c1`, the Saluretic potency is listed as < 0.3 u equiv.
Same read-out and setting: under `CC(C)(C)c1cc(I)c(O)c(CNC(N)=O)c1` stands < 0.3 u equiv; under `CC(C)(C)c1cc(Cl)c(O)c(CNS(N)(=O)=O)c1`, < 0.3 u equiv.
The same measure, in the same setting: under `CC(C)(C)c1cc(I)c(O)c(CN=C(N)N)c1` stands < 0.3 u equiv; under `CC(C)(C)OC(=O)NCc1cc(C(C)(C)C)cc(I)c1O`, < 0.3 u equiv; under `CC(C)(C)c1cc(Cl)c2c(c1)CNC(=O)CO2`, < 0.3 u equiv.
On the same count and under the same terms, as for `CC(C)(C)c1cc(I)c2c(c1)CNS(=O)(=O)O2`, the figure is < 0.3 u equiv; as for `Oc1c(Cl)cc(Cl)c(Cl)c1CN1CCOCC1`, < 0.3 u equiv.
Regarding `Oc1c(Cl)cc(Cl)c(Cl)c1CN1CCCCC1`, the Saluretic potency was < 0.3 u equiv.
In the case of `NCC(=O)NCc1c(O)c(Cl)cc(Cl)c1Cl`, the Saluretic potency was < 0.3 u equiv.
On the same count and under the same terms, as for `CC(C)(C)c1cc(Cl)c(O)c(/C=N/N=C(/N)S)c1`, the figure is < 0.3 u equiv.
With `COc1c(Cl)cc(Cl)c(Cl)c1CN.Cl`, the Saluretic potency was < 0.3 u equiv.
Consider `CN1CCN(Cc2cc(C(C)(C)C)cc(Cl)c2O)CC1.Cl`, for which the Saluretic potency is reported as < 0.3 u equiv.
Still for that read-out and setting: under `CC(C)(C)c1cc(Cl)c2c(c1)CNCCO2.Cl` stands < 0.3 u equiv.
On the same count and under the same terms, under `CC(C)(C)c1cc(I)c(O)c(CNC2=NCCS2)c1` stands < 0.3 u equiv; under `CC(C)(C)c1cc(I)c(O)c(Cn2cnnn2)c1`, < 0.3 u equiv.
`O=CNCc1c(O)c(Cl)cc(Cl)c1Cl`: the Saluretic potency was < 0.3 u equiv.
Still for that read-out and setting: as for `CC(C)(C)c1cc(Cl)c(O)c(/C=N/N=C(N)N)c1`, the figure is < 0.3 u equiv.

A further data set has as its system Rattus norvegicus. Briefly: Saluretic property (excretion of Na+ in rat after PO dosing). The data set is classed as ADME, organism-based. Particulars: in vivo. A digest of the protocol: as §2
As for `CC(C)(C)c1cc(I)c(O)c(CNC2=NCCC2)c1.Cl`, the Saluretic potency is < 0.2 u equiv.
The same measure, in the same setting: as for `CC(C)(C)c1cc(I)c(O)c(CNC2CCCCC2)c1.Cl`, the figure is < 0.2 u equiv.
Still for that read-out and setting: under `CC(C)(C)c1cc(I)c(OS(C)(=O)=O)c(CN)c1.Cl` stands < 0.2 u equiv; under `CC(C)(C)c1cc(I)c(OCC(N)=O)c(CN)c1.Cl`, < 0.2 u equiv; under `CC(C)(C)c1cc(I)c(O)c(CNC2=NCCO2)c1`, < 0.2 u equiv.
With `CC(C)(C)c1cc(I)c(O)c(CNC(N)=O)c1`, the Saluretic potency is listed as < 0.2 u equiv.
Same read-out and setting: as for `CC(C)(C)c1cc(Cl)c(O)c(CNS(N)(=O)=O)c1`, the figure is < 0.2 u equiv; as for `CC(C)(C)c1cc(I)c(O)c(CN=C(N)N)c1`, < 0.2 u equiv; as for `CC(C)(C)OC(=O)NCc1cc(C(C)(C)C)cc(I)c1O`, < 0.2 u equiv.
On the same count and under the same terms, under `CC(C)(C)c1cc(Cl)c2c(c1)CNC(=O)CO2` stands < 0.2 u equiv.
The same measure, in the same setting: under `CC(C)(C)c1cc(I)c2c(c1)CNS(=O)(=O)O2` stands < 0.2 u equiv; under `Oc1c(Cl)cc(Cl)c(Cl)c1CN1CCOCC1`, < 0.2 u equiv; under `Oc1c(Cl)cc(Cl)c(Cl)c1CN1CCCCC1`, < 0.2 u equiv.
Turning to `NCC(=O)NCc1c(O)c(Cl)cc(Cl)c1Cl`, the Saluretic potency is listed as < 0.2 u equiv min-1.
Still for that read-out and setting: as for `CC(C)(C)c1cc(Cl)c(O)c(/C=N/N=C(/N)S)c1`, the figure is < 0.2 u equiv; as for `COc1c(Cl)cc(Cl)c(Cl)c1CN.Cl`, < 0.2 u equiv.
With `CN1CCN(Cc2cc(C(C)(C)C)cc(Cl)c2O)CC1.Cl`, the Saluretic potency is recorded as < 0.2 u equiv.
Take `CC(C)(C)c1cc(Cl)c2c(c1)CNCCO2.Cl`: the Saluretic potency is < 0.2 u equiv.
The same measure, in the same setting: as for `CC(C)(C)c1cc(I)c(O)c(CNC2=NCCS2)c1`, the figure is < 0.2 u equiv; as for `CC(C)(C)c1cc(I)c(O)c(Cn2cnnn2)c1`, < 0.2 u equiv.
In the case of `O=CNCc1c(O)c(Cl)cc(Cl)c1Cl`, the Saluretic potency is listed as < 0.2 u equiv.
The same measure, in the same setting: as for `CC(C)(C)c1cc(Cl)c(O)c(/C=N/N=C(N)N)c1`, the figure is < 0.2 u equiv.
